Assay results taken from ChEMBL document CHEMBL1124035, “1-Amino-substituted 4-methyl-5H-pyrido[4,3-b]indoles (gamma-carbolines) as tricyclic analogues of ellipticines: a new class of antineoplastic agents” (1988).

Assays:
Calf thymus DNA = assay: Apparent DNA affinity constant; format: nucleic-acid assay; conditions: Bos taurus
Outline: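 Apparent DNA affinity constant was measured by competition with ethidium bromide. Buffer was 20 mM Na2HPO4/NaH2PO4, 0.1 M NaCl, 1 mM EDTA, pH 7.4, with calf thymus DNA at 10 μg/mL. Values are given in 10^6 M⁻¹.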

L1210 = assay: Ability to reduce the cell count to 50% in L1210 culture cells; format: functional; conditions: Mus musculus, read-out: ID50 (the source's name)
Outline: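 L1210 cells in exponential growth in RPMI 1640 with 2 mM glutamine, penicillin/streptomycin and 10% FCS, 37 °C, 5% CO2. Drugs dissolved in distilled water were added to cells at 0.8 × 10^5 cells/mL for 48 h, then cells were counted. ID50 is the concentration halving cell proliferation versus controls, from regression of dose-response data; mean of two independent experiments.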

Mus musculus [1] = assay: Antitumor activity against P388 leukemia in mice at a dose of 10 mg/kg administered intraperitoneally for 5 days; format: functional; conditions: route intraperitoneal
Outline: (§1)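 CDF1 hybrid male or female mice, 10 per group, were inoculated ip with 10^6 viable P388 cells on day 0. Drugs in distilled water were given ip (0.1 mL/10 g body weight) daily D1-5. Vehicle, 5-fluorouracil and BD 84 were given the same way. T/C = median survival day of treated / controls × 100; T/C > 128% was significant; cures counted at D60.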

Mus musculus [2] = assay: Antitumor activity against P388 leukemia in mice at a dose of 2.5 mg/kg administered intraperitoneally for 5 days; format: functional; conditions: route intraperitoneal; outline: as §1
Mus musculus [3] = assay: Antitumor activity against P388 leukemia in mice at a dose of 20 mg/kg administered intraperitoneally for 5 days; Nontoxic at this dose; format: functional; conditions: route intraperitoneal
Outline: (§2)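 CDF1 hybrid male or female mice, 10 per group, were inoculated ip on day 0 with 10^6 viable P388 leukemia cells. Drug in distilled water was given ip (0.1 mL/10 g body weight) daily on days 1-5, with vehicle, 5-fluorouracil and BD 84 controls given the same way. T/C = median survival of treated/controls × 100; T/C > 128% counted as significant.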

Mus musculus [4] = assay: Antitumor activity against P388 leukemia in mice at a dose of 5 mg/kg administered intraperitoneally for 5 days; format: functional; conditions: route intraperitoneal; outline: as §2
Mus musculus [5] = assay: Antitumor activity against P388 leukemia in mice at a dose of 0.5 mg/kg administered intraperitoneally for 5 days; format: functional; conditions: route intraperitoneal; outline: as §1
Mus musculus [6] = assay: Antitumor activity against P388 leukemia in mice at a dose of 1 mg/kg administered intraperitoneally for 5 days; format: functional; conditions: route intraperitoneal; outline: as §1
Mus musculus [7] = assay: Antitumor activity against P388 leukemia in mice at a dose of 16 mg/kg administered intraperitoneally for 5 days; format: functional; conditions: route intraperitoneal; outline: as §1
Mus musculus [8] = assay: Antitumor activity against P388 leukemia in mice at a dose of 2 mg/kg administered intraperitoneally for 5 days; format: functional; conditions: route intraperitoneal; outline: as §1
Mus musculus [9] = assay: Antitumor activity against P388 leukemia in mice at a dose of 24 mg/kg administered intraperitoneally for 5 days; format: functional; conditions: route intraperitoneal; outline: as §2
Mus musculus [10] = assay: Antitumor activity against P388 leukemia in mice at a dose of 4 mg/kg administered intraperitoneally; format: functional; conditions: route intraperitoneal
Mus musculus [11] = assay: Antitumor activity against P388 leukemia in mice at a dose of 8 mg/kg administered intraperitoneally for 5 days; format: functional; conditions: route intraperitoneal; outline: as §2

| K aff (Calf thymus DNA) [M⁻¹] | IC50 (L1210) [µM] | SMILES | T/C (Mus musculus [1]) [%] | T/C (Mus musculus [2]) [%] | T/C (Mus musculus [3]) [%] | T/C (Mus musculus [4]) [%] | T/C (Mus musculus [5]) [%] | T/C (Mus musculus [6]) [%] | T/C (Mus musculus [7]) [%] | T/C (Mus musculus [8]) [%] | T/C (Mus musculus [9]) [%] | T/C (Mus musculus [10]) [%] | T/C (Mus musculus [11]) [%] |
| --- | --- | --- | --- | --- | --- | --- | --- | --- | --- | --- | --- | --- | --- |
| 120000 | 0.19 | CN(C)CCCNc1nccc2c1c1cc(O)ccc1n2C | 169 | 137 | 173 | 145 |  |  |  |  |  |  |  |
| 700000 | 0.1 | CCN(CC)CCCNc1nccc2c(C)c3[nH]c4ccc(OC)cc4c3c(C)c12 [RETELLIPTINE] |  |  |  |  | 171 | 178 | 283 | 188 | 113 | 245 | 273 |
